Measurements from publication PMC11754507 (Ophthalmology Science, 2024).

Tests used:
[1] = tested on: systemic C3 activation (classical pathway); settings: serum concentration threshold for inhibition of systemic C3 activation; cited from earlier work
[2] = tested on: systemic C3 activation (alternative pathway); settings: serum concentration threshold for inhibition of systemic C3 activation; cited from earlier work
[3] = type: in vivo, human; settings: intravitreal
Procedure, shortened: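 Serum levels pooled from 4 clinical studies in adults with GA or nAMD, after single intravitreal 4, 10 or 20 mg or 15 mg monthly or every other month. LLOQ 0.10 μg/mL; BLQ samples (>20%) handled by M3 method. Vitreous dose compartment, first-order absorption into one serum compartment, first-order elimination; stepwise covariates (forward α=0.05, backward α=0.001); half-lives are median empirical Bayes estimates.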

[4] = median empirical Bayes estimated

pegcetacoplan
EC50, classical pathway [1]: 5.90 µg/mL | half-maximal effective concentration [EC50], alternative pathway [2]: 2.77 µg/mL | VC/F, Transformed Estimate ([3]; apparent volume of the central serum compartment, 261 patients with GA or nAMD): 1.83 L | half-life based on the slowest rate process [3]: approximately 2 weeks | absorption half-life (vitreous-to-serum) [3, 4]: 314 h | elimination half-life (serum) [3, 4]: 108 h | KA, Transformed Estimate ([3]; vitreous-to-serum absorption rate constant, 261 patients with GA or nAMD): 0.0528 day⁻¹
